The text below walks through data of ChEMBL document CHEMBL3632537, “Chalcones from Angelica keiskei: Evaluation of Their Heat Shock Protein Inducing Activities” (J Nat Prod, 2015).

The source made the active and inactive calls. The calls are words filed in the database; no cut-off is given here.

In one data set the test system is NCI-H460. The data set can be described thus: Induction of hsp25 promoter activity in human NCI-H460 cells at 10 uM measured at 5 hrs by luciferase reporter gene assay relative to control. It is filed as functional. An outline of the steps: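 NCI-H460 human lung cancer cells carrying a luciferase reporter driven by the murine hsp25 promoter. Cells were plated at 1 × 10⁵ per well, grown 24 h, then exposed to 10 μM compound and harvested 5 h later. Lysate luciferase was normalized to β-galactosidase and expressed as fold induction over untreated control. Values are mean ± SD of three independent experiments.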
Background: Reporter assays use an easily measured gene product as a stand-in for the process of interest.

The subject of data set [1] is L132 (Homo sapiens). As to the kind of experiment: Upregulation of HSF1 mRNA expression in human L132 cells by RT-PCR analysis.
In data set [2] the test system is L132 (Homo sapiens). As to the kind of experiment: Upregulation of HSP70 mRNA expression in human L132 cells by RT-PCR analysis.
Data set [3] has as its system L132 (Homo sapiens). As to the kind of experiment: Upregulation of HSP27 mRNA expression in human L132 cells by RT-PCR analysis.
In data set [4] the test system is L132 (Homo sapiens). As to the kind of experiment: Upregulation of HSF1 protein expression in human L132 cells by Western blot analysis. For orientation: In western blotting, separated proteins are transferred to a membrane and probed.
The subject of data set [5] is L132 (Homo sapiens). As to the kind of experiment: Upregulation of HSP70 protein expression in human L132 cells by Western blot analysis.
For data set [6], the system named is L132 (Homo sapiens). The data set can be described thus: Upregulation of HSP27 protein expression in human L132 cells by Western blot analysis.
A short description of data set [7]: Cytotoxicity against human L-132 cells assessed as cell viability at 1 to 8 uM after 12 hrs by MTT assay. It is filed as cell-based. Conditions: l132, 12 h. An outline of the steps: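 L132 human lung fibroblasts exposed 12 h to 1, 2, 4 or 8 μM; medium swapped for MTT 0.5 mg/mL in PBS, 3 h at 37 °C, formazan dissolved in DMSO, absorbance at 540 nm converted to cell number via calibration curve; viability as ratio to DMSO no-treatment control; mean ± SD of three independent experiments, Student's t test vs untreated.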
(Tetrazolium assays rely on reduction of a dye to a coloured formazan, in cell work by metabolically active cells.)

Data set [8] has as its system L132 (Homo sapiens). As to the kind of experiment: Upregulation of HSP70 mRNA expression in human L132 cells at 2 uM measured at 3 hrs by RT-PCR analysis relative to control.
In data set [9] the test system is L132 (Homo sapiens). As to the kind of experiment: Upregulation of HSP27 mRNA expression in human L132 cells at 2 uM measured at 3 hrs by RT-PCR analysis relative to control.
The subject of data set [10] is L132 (Homo sapiens). As to the kind of experiment: Upregulation of HSF1 protein expression in human L132 cells at 2 uM measured at 6 hrs by Western blot analysis relative to control.
The test system of data set [11] is L132 (Homo sapiens). The data set can be described thus: Upregulation of HSP70 protein expression in human L132 cells at 2 uM measured at 6 hrs by Western blot analysis relative to control.
Data set [12] concerns L132 (Homo sapiens). As to the kind of experiment: Upregulation of HSP27 protein expression in human L132 cells at 2 uM measured at 6 hrs by Western blot analysis relative to control.

`COC(C)(C)/C=C/C/C(C)=C/Cc1c(O)ccc(C(=O)/C=C/c2ccc(O)cc2)c1O`: the “fold change (FC)” value in the data set on NCI-H460 is reported as 21.9. The outcome in the data set on L132 (Homo sapiens) [1], in the data set on L132 (Homo sapiens) [2], in the data set on L132 (Homo sapiens) [3], in the data set on L132 (Homo sapiens) [4], with L132 (Homo sapiens) [5] and in the data set with L132 (Homo sapiens) [6] was inactive.
Take `C=C(CCC=C(C)C)C(O)Cc1c(O)ccc(C(=O)/C=C/c2ccc(O)cc2)c1O` (racemic): the “fold change (FC)” value is 29.2 with NCI-H460; 5 in the data set on L132 (Homo sapiens) [8]; 1.5 with L132 (Homo sapiens) [9]; 4.3 in the data set on L132 (Homo sapiens) [10]; 1.5 in the data set on L132 (Homo sapiens) [11]; 4.6 with L132 (Homo sapiens) [12]. Moreover, in [7], the Activity result was “Non-toxic”.
With `CC1=C(O)C(=O)C=C2C1=CC=C1[C@@]2(C)CC[C@@]2(C)[C@@H]3C[C@](C)(C(=O)O)CC[C@]3(C)CC[C@]12C` [CELASTROL], the Activity entry in [7] is “Toxic”.
